NR2E3 ag-1 = activates human NR2E3 receptor; Q9Y5X4; CHO-S Gal4-NCOR/VP16-NR2E3 two-hybrid, luciferase; inhibition of corepressor binding, % at 3.98 µM; 360,000 compounds, 0.35% hits; AID 602229;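 active = inhibition above the mean of all tested compounds plus 3 SD, cut at about 70% in these data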;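 also: 0% = DMSO with NR2E3 transfected cells and 100% = cells lacking NR2E3 construct; higher means lower luciferase signal from less NR2E3 corepressor binding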
NR2E3 ag-2 = activates human photoreceptor nuclear receptor NR2E3; Q9Y5X4; GST-NR2E3/biotin-RetCOR TR-FRET, 1536-well; inhibition of corepressor binding, % at 4.78 µM; 320,000 compounds, 0.12% hits; AID 2300;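 active = percent inhibition above the cutoff of mean plus 3 SD of all tested compounds, set per screening campaign, cut at about 20% in these data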;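 also: 0% = DMSO wells and 100% = biotin wells as full block of FRET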
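Material: NR2E3–RetCOR corepressor complex | Quantity: 1.35 nM GST-tagged NR2E3 final | Schedule: 5 h at 4 °C | Replication: Singlicate compound wells | Reagent: RetCOR corepressor, biotinylated, 7 nM | Controls: Biotin wells as high control, 0.6% DMSO wells as low control | Signal: TR-FRET, Eu(K)-anti-GST donor, streptavidin-D2 acceptor, ex 340, em 617/671 nm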
VLA-4 inh = inhibition in a human VLA-4 binding assay. P13612. VLA-4 expressing cells, ligand binding flow cytometry. inhibition, % (about 7 µM as worked out from the volumes in the protocol). 330,000 compounds, 0.2% hits. AID 2557; in the data active = inhibition above about 50%
Target sequence (P13612 whole entry, looked up): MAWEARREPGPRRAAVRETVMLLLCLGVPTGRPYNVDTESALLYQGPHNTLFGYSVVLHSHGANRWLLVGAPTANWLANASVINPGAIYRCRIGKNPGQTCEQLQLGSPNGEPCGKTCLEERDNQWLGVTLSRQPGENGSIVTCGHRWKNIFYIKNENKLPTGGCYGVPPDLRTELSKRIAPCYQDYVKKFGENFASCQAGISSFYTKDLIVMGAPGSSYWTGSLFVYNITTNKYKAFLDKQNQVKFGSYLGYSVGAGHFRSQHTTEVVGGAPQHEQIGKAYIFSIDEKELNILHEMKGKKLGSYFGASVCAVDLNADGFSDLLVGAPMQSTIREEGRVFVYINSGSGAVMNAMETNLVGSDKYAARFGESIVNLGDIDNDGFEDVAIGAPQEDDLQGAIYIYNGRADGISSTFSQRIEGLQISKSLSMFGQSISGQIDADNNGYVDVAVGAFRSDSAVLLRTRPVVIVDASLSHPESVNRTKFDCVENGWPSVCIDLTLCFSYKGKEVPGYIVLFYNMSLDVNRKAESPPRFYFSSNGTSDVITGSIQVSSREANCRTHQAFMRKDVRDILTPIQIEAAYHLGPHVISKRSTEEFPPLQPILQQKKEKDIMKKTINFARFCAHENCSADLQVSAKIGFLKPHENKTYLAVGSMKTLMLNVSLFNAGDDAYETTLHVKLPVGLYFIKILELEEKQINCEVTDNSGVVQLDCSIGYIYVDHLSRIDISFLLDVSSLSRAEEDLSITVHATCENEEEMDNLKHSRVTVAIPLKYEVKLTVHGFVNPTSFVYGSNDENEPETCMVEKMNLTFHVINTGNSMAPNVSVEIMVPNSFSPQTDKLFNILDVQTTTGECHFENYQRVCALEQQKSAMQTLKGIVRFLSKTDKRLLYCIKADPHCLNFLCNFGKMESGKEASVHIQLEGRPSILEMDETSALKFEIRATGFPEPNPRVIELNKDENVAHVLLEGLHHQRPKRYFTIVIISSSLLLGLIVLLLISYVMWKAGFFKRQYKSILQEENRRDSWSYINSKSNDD
PG9 binder = binds the HIV-1 gp120 antibody PG9. inhibition, % at 6.7 µM. TR-FRET gp120-PG9 antibody binding. 360,000 compounds, 0.43% hits; in the data active = inhibition above about 8.5%
NR1D1 modulator = modulators of human Rev-erb alpha DNA binding. P20393. Rev-erbα–FITC-DNA binding, fluorescence polarization, 90 min. activity, % at 10 µM. 370,000 compounds, 0.79% hits;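 active = activity above about 14%, limit read from the data; passing the limit was not always enough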;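 also: 0% = DMSO wells with 35 nM protein and 100% = DMSO wells with 750 nM protein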
PG9 binder conf = confirmation of small molecules binding HIV-1 gp120 antibody PG9; TR-FRET PG9 antibody binding, biochemical; inhibition, % at 6.7 µM; 1,500 compounds, 90% hits; shares compounds with PG9 binder; in the data active = inhibition above about 9%
PGV04 counter = binds control antibody PGV04 in PG9 binder counter-screen | shares compounds with PG9 binder | TR-FRET PGV04 antibody-gp120 binding, biochemical | inhibition, % at 6.7 µM | 1,500 compounds, 95% hits; in the data active = inhibition above about 9.5%
* = called active by the depositor; x = no result given. Most compounds without a hit are left out; they make up all but 1.6% or so of the library.

SMILES	NR2E3 ag-1	NR2E3 ag-2	VLA-4 inh	PG9 binder	NR1D1 modulator	PG9 binder conf	PGV04 counter
COC(=O)[C@]12C[C@H](CC(=O)NCC34CC5CC(CC(C5)C3)C4)C(=O)N(Cc3cccc4ccccc34)C1=C[C@H](COCc1ccccc1)O[C@@H]2C	x	x	x	x	1	x	x
COC(=O)c1c(NC(=S)Nc2ccc(C(=O)N3CCOCC3)cc2)sc2c1CCC2	21	0	-9	10*	5	5	6
CCOC(=O)c1c(-n2cnnn2)sc2c1CCCC2	-13	3	20	-1	-3	x	x
CCCOc1cccc(C2C(C(=O)c3ccc(C)o3)=C(O)C(=O)N2CCN2CCOCC2)c1 (stereo not drawn)	-6	5	-4	4	2	x	x
O=C(NCc1cccnc1)c1cnc2sccn2c1=O	13	2	-5	2	-10	x	x
CC(C)Oc1ccc(-c2csc(N3CCC(C(N)=O)CC3)n2)cc1	x	x	x	x	0	x	x
O=c1oc2cc(O)ccc2c2ccccc12	-8	13	0	22*	-5	29*	38*
CCCCNC(=O)C(NC(=O)c1cccc(C(F)(F)F)c1)C(=O)c1ccccc1 (stereo not drawn)	-8	x	x	27*	-9	41*	55*
O=C(Nc1ccc(Cl)cc1Cl)c1ccc(-c2ccccc2)cc1	15	3	18	11*	1	33*	49*
CC(=O)c1ccc(NC(=O)Nc2ccc(NS(=O)(=O)c3ccc(C)cc3)cc2)cc1	8	0	-3	7	5	x	x
COc1ccc(CNC(=O)c2cc3cc(OC)ccc3oc2=O)cc1	-11	1	12	-1	1	x	x
Cc1ccc(-c2nn3c(C)nnc3s2)cc1NC(=O)c1ccc(-c2cccc(Cl)c2)o1	5	x	x	-2	-8	x	x
CCCN1C(=O)C2(C(C(=O)c3ccc(C)o3)=C(O)C(=O)N2CCCOC)c2ccccc21 (stereo not drawn)	12	6	0	9.2*	0	18*	22*
COC(=O)[C@]12C[C@H](CC(=O)NCc3cccs3)C(=O)N(Cc3ccc4c(c3)OCO4)C1=C[C@H](C(C)C)O[C@@H]2C1CC1	x	x	x	x	2	x	x
O=C(O)CCCC(=O)N1CCN(c2nc(-c3ccccc3Cl)c3cc(Br)ccc3n2)CC1	-30	2	18	17*	-4	23*	34*
O=C(Nc1cccc(Oc2ccccc2)c1)C1Cc2c(-c3ccc4c(c3)OCO4)ccnc2O1 (stereo not drawn)	-2	x	x	1	-2	x	x
C=CCN1C(=O)[C@H](CC(=O)NCc2cccs2)[C@@]2(C(=O)OCC)CCCC=C12	x	x	x	x	-4	x	x
COc1ccc(-c2csc3nc[nH]c(=O)c23)cc1OC	10	-1	-11	-1	0	x	x
Cc1ccc(S(=O)(=O)c2cn(CC(=O)Nc3ccccc3)c3ccc(F)cc3c2=O)cc1	-46	-3	-7	14*	-8	17*	25*
COc1ccc(S(=O)(=O)N2CCCCCC2)cc1C(=O)Nc1cc(C)ccn1	1	3	0	2	2	x	x
Cc1ccc(C(=O)Nc2ccc(NC(=O)c3ccccc3Cl)c(C)c2)cc1	-27	x	x	29*	9	26*	39*
Cc1nn(CCC(=O)NNC(=O)Nc2ccc(Cl)cc2)c(C)c1[N+](=O)[O-]	x	x	x	x	2	x	x
CCn1c(/C=C/c2cc[n+](C)cc2)nc2ccccc21	-35	4	1	13*	5	14*	16*
c1ccc(-c2nnc3sc(-c4ccncc4)nn23)cc1	11	1	1	-1	-3	x	x
Cc1nnc(SCC(=O)NC2CCCC2)n1-c1ccccc1	-14	4	0	0	-2	x	x
SMILES	NR2E3 ag-1	NR2E3 ag-2	VLA-4 inh	PG9 binder	NR1D1 modulator	PG9 binder conf	PGV04 counter
Cc1cc2n(n1)C(c1ccc3c(c1)OCO3)Nc1c(C)cccc1-2 (stereo not drawn)	-23	-2	8	0	10	x	x
CCCC(=O)Nc1nc(C)c(C(C)=O)s1	-12	-1	17	32*	-6	36*	49*
CCCOc1ccc(/C(O)=C2/C(=O)C(=O)N(c3ccccn3)C2c2ccc(OC)cc2)cc1C (stereo not drawn)	-17	8	-8	17*	-4	25*	36*
S=c1[nH]ccc2ccccc12	-32	x	x	11*	-5	4	11*
O=[N+]([O-])c1cccc(OCCCN2CCC(C(O)(c3ccccc3)c3ccccc3)CC2)c1	x	x	x	x	9	x	x
NS(=O)(=O)c1ccc(NC(=O)COC(=O)c2cn(-c3ccccc3)nc2-c2ccc(F)cc2)cc1	11	5	2	9.0*	4	16*	24*
O=C(CSc1ncnc2ccccc12)Nc1cccc(S(=O)(=O)N2CCOCC2)c1	-11	2	5	-3	0	x	x
O=C(Nc1ccc(OC(F)(F)F)cc1)Nc1c(-c2ccc(C(F)(F)F)cc2)nc2ncccn12	x	x	x	x	-3	x	x
COc1ccc2[nH]c(=O)c(COC(=O)c3cccs3)cc2c1	-18	-2	17	33*	3	16*	26*
O=C(Nc1cc(S(=O)(=O)N2CCCCC2)ccc1O)c1ccccc1NS(=O)(=O)c1ccc(F)cc1	21	-2	31	-2	6	x	x
CC(=O)c1ccc(OCCCC(=O)Nc2nnc(C3CC3)s2)cc1	-2	x	2	8.7*	-1	18*	25*
Cc1ccc(NC(=O)Cn2cc(S(=O)(=O)c3ccc(F)cc3)c(=O)c3cc(F)ccc32)cc1	15	3	-12	24*	10	38*	44*
O=C(Nc1cccc(O)c1)c1cc(-c2cccs2)on1	-22	1	2	-1	1	x	x
CCOC(=O)/C(C#N)=C/Nc1cc(F)ccc1C	-2	4	12	2	0	x	x
COc1cc(C2C(C(=O)c3ccc(C)o3)=C(O)C(=O)N2CCN2CCOCC2)ccc1OCCC(C)C (stereo not drawn)	-33	x	x	12*	2	19*	22*
CCC(=O)c1cn(CC(=O)Nc2ccccc2)c2ccccc12	10	-1	13	-1	6	x	x
CCN(CC)CCCN1C(=O)C(=O)/C(=C(/O)c2ccc(Cl)cc2)C1c1ccccn1 (stereo not drawn)	4	1	-3	9.0*	-4	13*	16*
CCOC(=O)N1CCN(C(=O)CCCCCn2c(=S)[nH]c3cc4c(cc3c2=O)OCO4)CC1	-28	4	4	8.7*	1	3	16*
O=C(CSc1nc2ccccc2c(=O)n1Cc1ccc(F)cc1)NCc1cccs1	-21	5	27	16*	4	16*	33*
